Experimental data from ChEMBL document CHEMBL1122482, “Optical resolution, absolute configuration, and activity of the enantiomers of proxyphylline” (J Med Chem, 1983).

Assays:
[1] = target: cGMP-dependent 3',5'-cyclic phosphodiesterase (Homo sapiens, UniProt O00408); test: Inhibition of human lung low-affinity cGMP phosphodiesterases (10-50 uM/L)
Outline: (§1)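 Enzyme source was lung cytosol from homogenized unaffected tissue of a patient undergoing total pulmectomy for pulmonary carcinoma. Phosphodiesterase activity was measured essentially by the Thompson and Appleman method. Substrates were cAMP or cGMP at 0.5–2 μmol/L for the high-affinity form and 10–50 μmol/L for the low-affinity form. Inhibitor was added at 0.25–1.0 mmol/L. K_I came from Dixon plots of initial rates.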

[2] = target: cGMP-specific 3',5'-cyclic phosphodiesterase (Homo sapiens, UniProt O76074); test: Inhibition of human lung high-affinity cGMP phosphodiesterases (0.5-2 uM/L); outline: as §1
[3] = Inhibition of human lung high-affinity cAMP phosphodiesterases (0.5-2 uM/L); outline: as §1

Sequence of cGMP-dependent 3',5'-cyclic phosphodiesterase (O00408 whole entry): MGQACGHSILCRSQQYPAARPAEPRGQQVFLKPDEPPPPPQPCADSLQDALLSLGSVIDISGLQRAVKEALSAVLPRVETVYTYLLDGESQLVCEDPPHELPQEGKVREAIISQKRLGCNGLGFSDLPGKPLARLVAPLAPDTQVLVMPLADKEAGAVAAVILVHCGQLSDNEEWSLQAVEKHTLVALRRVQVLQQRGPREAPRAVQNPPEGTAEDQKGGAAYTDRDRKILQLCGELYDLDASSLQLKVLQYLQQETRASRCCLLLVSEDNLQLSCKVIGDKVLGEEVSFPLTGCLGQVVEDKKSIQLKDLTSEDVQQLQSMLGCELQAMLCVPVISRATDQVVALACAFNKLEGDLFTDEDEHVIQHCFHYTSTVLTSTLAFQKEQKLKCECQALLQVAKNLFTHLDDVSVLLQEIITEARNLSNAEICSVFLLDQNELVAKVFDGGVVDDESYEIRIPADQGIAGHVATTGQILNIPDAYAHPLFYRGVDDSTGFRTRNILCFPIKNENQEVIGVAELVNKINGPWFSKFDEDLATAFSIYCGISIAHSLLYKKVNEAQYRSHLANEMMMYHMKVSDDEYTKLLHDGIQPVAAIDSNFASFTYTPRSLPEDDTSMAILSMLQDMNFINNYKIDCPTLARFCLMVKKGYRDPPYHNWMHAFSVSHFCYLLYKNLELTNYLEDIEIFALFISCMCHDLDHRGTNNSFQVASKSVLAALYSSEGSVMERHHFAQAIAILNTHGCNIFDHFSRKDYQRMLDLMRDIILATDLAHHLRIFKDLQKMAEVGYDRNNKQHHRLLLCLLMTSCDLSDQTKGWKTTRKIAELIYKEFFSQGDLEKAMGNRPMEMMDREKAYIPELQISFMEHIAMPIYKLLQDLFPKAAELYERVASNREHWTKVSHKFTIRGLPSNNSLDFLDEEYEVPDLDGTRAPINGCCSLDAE

SMILES | Ki [1] | Ki [2] | Ki [3]
C[C@@H](O)Cn1cnc2c1c(=O)n(C)c(=O)n2C [(R)-PROXYPHYLLINE] | 600 µM | 600 µM | 500 µM
CC(O)Cn1cnc2c1c(=O)n(C)c(=O)n2C (centres undefined) [PROXYPHYLLINE] | 600 µM | 600 µM | 500 µM
C[C@H](O)Cn1cnc2c1c(=O)n(C)c(=O)n2C [(S)-PROXYPHYLLINE] | 700 µM | 600 µM | 400 µM
